# Measured values from PubChem BioAssay.
# The source made the active and inactive calls.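 Rule for the calls, unless noted: active = Her2 level under about 52% in both replicate screens, with viability over 70% of control (limit read from the data); inconclusive = Her2 under the limit in one screen only, or viability under 70%; inactive = Her2 level above the set limit.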
# What was measured:
# [1] = reducers of endogenous Her2 protein level, primary screen, SKBR3 breast tumor cells, AlphaScreen, ATP viability (AID 461); details: 18-24 h, measured here: SKBR3 viability, ATP luminescence, at 10 µM;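 for Her2 level: lower value means less Her2 protein in the cells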;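 for viability: percent of carrier control wells set as 100% viability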
# [2] = target: Receptor tyrosine-protein kinase erbB-2 (Homo sapiens) (UniProt P04626); experiment: as above; details: 18-24 h, at 10 µM, stronger effect = lower value
# Chain of Receptor tyrosine-protein kinase erbB-2 (Homo sapiens) (P04626 whole entry, looked up): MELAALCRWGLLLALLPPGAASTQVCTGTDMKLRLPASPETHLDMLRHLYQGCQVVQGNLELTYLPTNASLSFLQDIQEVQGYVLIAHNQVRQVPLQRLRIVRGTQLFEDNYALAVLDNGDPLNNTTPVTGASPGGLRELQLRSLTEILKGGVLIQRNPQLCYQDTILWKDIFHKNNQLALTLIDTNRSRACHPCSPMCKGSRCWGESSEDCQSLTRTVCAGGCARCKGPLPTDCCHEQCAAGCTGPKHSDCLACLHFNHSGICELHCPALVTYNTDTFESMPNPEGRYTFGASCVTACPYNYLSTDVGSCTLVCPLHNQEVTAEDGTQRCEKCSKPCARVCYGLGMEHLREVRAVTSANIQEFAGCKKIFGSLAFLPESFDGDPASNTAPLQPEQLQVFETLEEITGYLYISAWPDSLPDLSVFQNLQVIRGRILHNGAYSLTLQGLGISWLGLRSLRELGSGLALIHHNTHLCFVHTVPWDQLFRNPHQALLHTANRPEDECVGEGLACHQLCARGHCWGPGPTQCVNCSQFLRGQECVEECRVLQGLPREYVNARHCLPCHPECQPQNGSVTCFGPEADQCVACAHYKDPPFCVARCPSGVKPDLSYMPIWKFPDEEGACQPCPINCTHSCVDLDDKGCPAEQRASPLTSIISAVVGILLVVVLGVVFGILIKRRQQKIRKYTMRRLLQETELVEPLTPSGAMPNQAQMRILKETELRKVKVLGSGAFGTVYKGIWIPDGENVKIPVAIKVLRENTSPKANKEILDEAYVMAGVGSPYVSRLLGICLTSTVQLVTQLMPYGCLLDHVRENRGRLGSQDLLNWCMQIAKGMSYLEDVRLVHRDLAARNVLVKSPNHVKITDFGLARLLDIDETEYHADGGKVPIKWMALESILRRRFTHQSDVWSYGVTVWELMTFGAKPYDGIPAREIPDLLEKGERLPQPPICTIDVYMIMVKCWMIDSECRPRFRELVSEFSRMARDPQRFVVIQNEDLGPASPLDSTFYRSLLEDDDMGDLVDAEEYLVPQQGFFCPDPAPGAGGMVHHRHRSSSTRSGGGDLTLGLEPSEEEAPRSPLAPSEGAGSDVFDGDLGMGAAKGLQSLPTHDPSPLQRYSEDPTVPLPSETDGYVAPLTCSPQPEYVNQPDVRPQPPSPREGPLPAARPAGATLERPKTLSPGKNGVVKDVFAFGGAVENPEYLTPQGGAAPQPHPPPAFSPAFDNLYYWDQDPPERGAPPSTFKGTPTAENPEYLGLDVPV
# [3] = SK-BR-3 cell growth inhibitors, pilot screen, 24 h, human (AID 572;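 active = viability at or below 10% of carrier control in both of two separate runs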;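 note: compound exposure lasted between 18 and 24 h rather than exactly 24 h; 100% = carrier-treated control wells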); details: SK-BR-3 viability, CellTiter-Glo luminescence, at 10 µM, stronger effect = lower value
# [4] = HUVEC growth inhibition – cell-based, human, primary screen (AID 575;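 active = viability at or below 30% in both replicate assays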;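 note: 100% = median of untreated cell wells with 0.1% DMSO on each plate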); details: HUVEC proliferation, CellTiter-Glo luminescence, 72 h; at 10 µM; stronger effect = lower value
# Outline: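 Assay system: Primary human umbilical vein endothelial cells | Quantity: 1250 cells per well | Medium: Supplemented EBM, 2% fetal bovine serum | Detection: CellTiter-Glo luminescence measuring cellular ATP | Read-out: % viability vs DMSO wells | Plate: Collagen-coated 384-well format | Times: 72 h exposure, 37 °C, 5% CO2, 30 min RT equilibration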
# [5] = growth inhibitors of H69AR lung tumor, primary screen, human, duplicate replicates (AID 580;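 active = viability at or under a set limit in both replicates, limit being median viability minus 3 SD, cut at about 48% in these data, passing the limit was not always enough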;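 note: 100% = mean luminescence of untreated wells and 0% = no signal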); details: H69AR lung tumor cells viability, ATP luminescence, 72 h; at 10 µM; stronger effect = lower value
# [6] = reversal of MRP1-mediated doxorubicin resistance, pilot screen, H69AR cells, doxorubicin co-treatment (AID 601;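 active = viability loss from added drug above about 55%, and viability with drug at most 40%, in both replicates, limit read from the data, passing the limit was not always enough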); details: CellTiter-Glo, 72 h, at 10 µM; for differential viability (reversal): stronger effect = higher value
# [7] = 384-well plate pilot, post-Golgi transport modulator project, inhibition of yeast transport mutant growth (AID 636; in the data active = inhibition above about 31%); details: absorbance 615 nm, about 18 h, stronger effect = higher value
# [8] = growth suppression of yeast trafficking mutant, preliminary HTS, modulators of trafficking downstream of Golgi apparatus project, 1536-format plate, OD 615 nm (AID 637; in the data active = inhibition above about 30%); details: yeast transport mutant growth, absorbance 615 nm, 18 h; stronger effect = higher value
# [9] = H69AR cells + 2 uM doxorubicin, measured here: viability with 2 uM doxorubicin, stronger effect = lower value
# [10] = H69AR cells, compound alone cytotoxicity
smiles,measurement,setting,value
COC(=O)C1=C(C)C(c2cccs2)NC(=O)N1C (stereo not given),viability,[1],92.5%
same,Her2 level,[2],86.5% (inactive)
same,viability,[3],92.5% (inactive)
same,viability,[4],102% (inactive)
same,viability,[5],95.3% (inactive)
same,differential viability (reversal),[6]; H69AR cells + 2 uM doxorubicin,10.1% (inactive)
same,viability,[6]; [9],85.2%
same,viability,[6]; [10],95.3%
same,inhibition,[7],-6.13% (inactive)
same,inhibition,[8],1.48% (inactive)
Nc1c(C2=NCCO2)nnn1Cc1ccccc1,viability,[1],118%
same,Her2 level,[2],95.5% (inactive)
same,viability,[3],118% (inactive)
same,viability,[4],94% (inactive)
same,viability,[5],87.3% (inactive)
same,differential viability (reversal),[6]; H69AR cells + 2 uM doxorubicin,0.315% (inactive)
same,viability,[6]; [9],87%
same,viability,[6]; [10],87.3%
same,inhibition,[7],-3.42% (inactive)
same,inhibition,[8],3.28% (inactive)
CCOC(=O)C1=C(C)N=C2SC(C)C(=O)N2C1c1cccc(F)c1 (stereo not given),viability,[1],102%
same,Her2 level,[2],89.5% (inactive)
same,viability,[3],102% (inactive)
same,viability,[4],85.2% (inactive)
same,viability,[5],87.5% (inactive)
same,differential viability (reversal),[6]; H69AR cells + 2 uM doxorubicin,0.855% (inactive)
same,viability,[6]; [9],86.7%
same,viability,[6]; [10],87.5%
same,inhibition,[7],-3.82% (inactive)
same,inhibition,[8],1.13% (inactive)
O=S(=O)(NCCc1ccccn1)c1cccs1,viability,[1],99%
same,Her2 level,[2],93% (inactive)
same,viability,[3],99% (inactive)
same,viability,[4],97.4% (inactive)
same,viability,[5],101% (inactive)
same,differential viability (reversal),[6]; H69AR cells + 2 uM doxorubicin,2.29% (inactive)
same,viability,[6]; [9],98.3%
same,viability,[6]; [10],101%
same,inhibition,[7],-7.07% (inactive)
same,inhibition,[8],4.1% (inactive)
COC(=O)c1ccccc1S(=O)(=O)NC(=O)c1ccccc1,viability,[1],107%
same,Her2 level,[2],74% (inactive)
same,viability,[3],107% (inactive)
same,viability,[4],107% (inactive)
same,viability,[5],88.2% (inactive)
same,differential viability (reversal),[6]; H69AR cells + 2 uM doxorubicin,5.66% (inactive)
same,viability,[6]; [9],82.5%
same,viability,[6]; [10],88.2%
same,inhibition,[7],-1.82% (inactive)
same,inhibition,[8],-3.81% (inactive)
Cc1ccc(NC(=O)CSc2nnc(CNC(=O)c3c(F)cccc3Cl)o2)cc1,viability,[1],80%
same,Her2 level,[2],98% (inactive)
same,viability,[3],80% (inactive)
same,viability,[4],98% (inactive)
same,viability,[5],95.7% (inactive)
same,differential viability (reversal),[6]; H69AR cells + 2 uM doxorubicin,-0.775% (inactive)
same,viability,[6]; [9],96.5%
same,viability,[6]; [10],95.7%
same,inhibition,[7],-0.51% (inactive)
same,inhibition,[8],-6.83% (inactive)
Cc1ccc2c(c1)NC(=O)C(CC(=O)NCCN(CC(C)C)CC(C)C)O2 (stereo not given),viability,[1],88%
same,Her2 level,[2],93% (inactive)
same,viability,[3],88% (inactive)
same,viability,[4],87.3% (inactive)
same,viability,[5],91.6% (inactive)
same,differential viability (reversal),[6]; H69AR cells + 2 uM doxorubicin,5.71% (inactive)
same,viability,[6]; [9],85.8%
same,viability,[6]; [10],91.6%
same,inhibition,[7],2.13% (inactive)
same,inhibition,[8],-3.28% (inactive)
CCSc1nnc(NC(=O)CSc2nnc(Cc3cccn3C)n2-c2ccc(C)cc2)s1,viability,[1],95.5%
same,Her2 level,[2],108% (inactive)
same,viability,[3],95.5% (inactive)
same,viability,[4],78.4% (inactive)
same,viability,[5],88.8% (inactive)
same,differential viability (reversal),[6]; H69AR cells + 2 uM doxorubicin,-7.38% (inactive)
same,viability,[6]; [9],96.1%
same,viability,[6]; [10],88.8%
same,inhibition,[7],-1.56% (inactive)
same,inhibition,[8],-5.24% (inactive)
O=C(CSc1ccc(Cl)cc1)OCc1nnc(-c2ccccc2)o1,viability,[1],98%
same,Her2 level,[2],99% (inactive)
same,viability,[3],98% (inactive)
same,viability,[4],106% (inactive)
same,viability,[5],109% (inactive)
same,differential viability (reversal),[6]; H69AR cells + 2 uM doxorubicin,29.6% (inactive)
same,viability,[6]; [9],79.5%
same,viability,[6]; [10],109%
same,inhibition,[7],0.53% (inactive)
same,inhibition,[8],-0.91% (inactive)
O=S(=O)(c1cccc(-c2nnco2)c1)N1CCCC1,viability,[1],100%
same,Her2 level,[2],116% (inactive)
same,viability,[3],100% (inactive)
same,viability,[4],114% (inactive)
same,viability,[5],95.4% (inactive)
same,differential viability (reversal),[6]; H69AR cells + 2 uM doxorubicin,2.63% (inactive)
same,viability,[6]; [9],92.8%
same,viability,[6]; [10],95.4%
same,inhibition,[7],-3.33% (inactive)
same,inhibition,[8],-7.42% (inactive)
CN(C)CCCn1c(N)c(C#N)c2nc(C#N)c(C#N)nc21,viability,[1],179%
same,Her2 level,[2],47.5% (active)
same,viability,[3],179% (inactive)
same,viability,[4],66.9% (inactive)
same,viability,[5],90.1% (inactive)
same,differential viability (reversal),[6]; H69AR cells + 2 uM doxorubicin,-3.03% (inactive)
same,viability,[6]; [9],93.1%
same,viability,[6]; [10],90.1%
same,inhibition,[7],-1.89% (inactive)
same,inhibition,[8],-1.75% (inactive)
Cc1cccc(OCCCc2c(C)n[nH]c2C)c1,viability,[1],102%
same,Her2 level,[2],118% (inactive)
same,viability,[3],102% (inactive)
same,viability,[4],121% (inactive)
same,viability,[5],98.7% (inactive)
same,differential viability (reversal),[6]; H69AR cells + 2 uM doxorubicin,20.4% (inactive)
same,viability,[6]; [9],78.4%
same,viability,[6]; [10],98.7%
same,inhibition,[7],5.32% (inactive)
same,inhibition,[8],-8% (inactive)
COc1ccc(OC)c(NC(=O)CCN2CCC(C)CC2)c1,viability,[1],112%
same,Her2 level,[2],120% (inactive)
same,viability,[3],112% (inactive)
same,viability,[4],78.3% (inactive)
same,viability,[5],92.4% (inactive)
same,differential viability (reversal),[6]; H69AR cells + 2 uM doxorubicin,-0.63% (inactive)
same,viability,[6]; [9],93.1%
same,viability,[6]; [10],92.4%
same,inhibition,[7],4.86% (inactive)
same,inhibition,[8],22.4% (inactive)
CCCCn1c(SCC(=O)c2ccc3c(c2)OCCO3)nnc1-c1ccco1,viability,[1],94.5%
same,Her2 level,[2],104% (inactive)
same,viability,[3],94.5% (inactive)
same,viability,[4],81.8% (inactive)
same,viability,[5],95% (inactive)
same,differential viability (reversal),[6]; H69AR cells + 2 uM doxorubicin,1.53% (inactive)
same,viability,[6]; [9],93.4%
same,viability,[6]; [10],95%
same,inhibition,[7],1.73% (inactive)
same,inhibition,[8],16.1% (inactive)
Cn1c(=O)c2c([nH]c(=O)n2C)n(C)c1=O,viability,[1],104%
same,Her2 level,[2],84.5% (inactive)
same,viability,[3],104% (inactive)
same,viability,[4],88.7% (inactive)
same,viability,[5],90.2% (inactive)
same,differential viability (reversal),[6]; H69AR cells + 2 uM doxorubicin,-5.03% (inactive)
same,viability,[6]; [9],95.3%
same,viability,[6]; [10],90.2%
same,inhibition,[7],-2.21% (inactive)
same,inhibition,[8],7.21% (inactive)
